Source: PubChem
Most compounds without a hit are left out; they make up all but 4.5% or so of the library.
OX1R antag-1 = antagonists of human orexin 1 receptor (OX1R) | inhibition, % at 6.6 µM | hit rate 1.8% among 330,000 | OX1R-expressing cells, FRET antagonist read-out | Orexin/Hypocretin receptor type 1 (Homo sapiens), O43613 | AID 485270, 2010; in the data active = inhibition mostly above about 38%, no sharp cut-off; inactive = mostly below about 40%;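 note: 0% = agonist challenge alone and 100% = reference antagonist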
OX1R antag-2 = OX1R (HCRTR1) antagonists, primary screen, fluorescence, CHO/OX1R cells, Fluo-8 calcium, orexin A; inhibition, % at 5 µM; AID 434989, 2010; hit rate 0.43% among 330,000; Fluo-8 calcium fluorescence;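 active = inhibition above its plate's threshold, mean inhibition of all tested compounds on the plate plus 3 SD, cut at about 37% in these data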;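 note: 0% = orexin A challenge wells and 100% = SB-334867-A antagonist wells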
CHO parental Ca = ATP-evoked calcium signal inhibitors, parental CHO, primary screen, counter-screen for OX1R antagonist project, cell-based, fluorescence, Fluo-8 calcium dye; parental CHO-K1, ATP-induced calcium, Fluo-8 fluorescence; inhibition, % at 5.6 µM; hit rate 0.63% among 330,000;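 active = inhibition above that plate's mean sample inhibition plus 3 SD, cut at about 26% in these data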;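 note: 0% = ATP-challenged DMSO wells and 100% = DMSO wells without ATP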
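Assay system: parental CHO cells; Read-out basis: percent inhibition of ATP-evoked calcium rise, normalized to controls; Benchmarks: ATP and no-ATP DMSO wells; Compound dosing: single nominal dose of 5.6 µM per compound; Signal: Fluo-8 calcium dye fluorescence; Also added: ATP as calcium-mobilizing challenge; Repeats: singlicate.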
GPR7 antag = GPR7 receptor antagonists, primary screen, cell-based, fluorescence, single concentration | hit rate 1.1% among 290,000 | GPR7-expressing cells, fluorescence antagonist assay | inhibition, % at 4.4 µM | Neuropeptides B/W receptor type 1 (Homo sapiens), P48145 | AID 1861, 2009; in the data active = inhibition above about 16%, passing the limit was not always enough;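 note: cells stimulated with the agonist NPW; 0% = agonist with vehicle and 100% = vehicle without agonist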
TAAR1 antagonist = human TAAR1 antagonists, primary screen, Fluo-8 calcium fluorescence, CHO RD-HGA16 cells; Trace amine-associated receptor 1 (Homo sapiens), Q96RJ0; antagonist; inhibition, % at 3 µM; AID 624466, 2012; hit rate 1.5% among 360,000;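 active = inhibition above a per-plate cutoff, the mean inhibition of test compounds on that plate plus 3 SD, cut at about 49% in these data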;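 note: 0% = DMSO plus EC80 beta-PEA response and 100% = DMSO alone without agonist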
Target sequence (Q96RJ0 whole entry, looked up): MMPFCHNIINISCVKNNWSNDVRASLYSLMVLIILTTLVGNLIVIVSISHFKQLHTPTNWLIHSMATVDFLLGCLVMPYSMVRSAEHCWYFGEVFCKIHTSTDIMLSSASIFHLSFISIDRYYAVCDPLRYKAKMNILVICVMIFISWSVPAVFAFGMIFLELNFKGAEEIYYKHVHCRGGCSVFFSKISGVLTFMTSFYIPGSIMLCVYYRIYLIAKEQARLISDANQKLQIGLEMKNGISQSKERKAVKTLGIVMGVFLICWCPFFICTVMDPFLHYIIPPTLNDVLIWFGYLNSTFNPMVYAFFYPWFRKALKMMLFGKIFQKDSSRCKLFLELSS
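System: RD-HGA16 CHO cells with stable hTAAR1 and Gα16 | Probe or stimulus: EC80 β-phenethylamine stimulus | Dosing: 3 µM, single point | Times: Dye loading 75 min at 37 °C, then 30 min room temperature | Measured by: Fluo-8 calcium-sensitive fluorescence | Read-out basis: % inhibition of agonist calcium response | Replicates: n of 1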
TAAR1 ag = human TAAR1 agonists, primary screen, Fluo-8 calcium fluorescence, CHO RD-HGA16 cells; Trace amine-associated receptor 1 (Homo sapiens), Q96RJ0; AID 624467, 2012; hit rate 0.99% among 360,000; vehicle wells 0%, saturating PEA agonist 100%; activation, % at 3 µM;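 active = activation above the mean activation of all test compounds in the run plus 3 SD, cut at about 38% in these data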
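Benchmarks: low control DMSO, high control PEA (EC100); System: CHO RD-HGA16 cells carrying human TAAR1 plus Gα16; Detection: Fluo-8 fluorescence, 5 s baseline then 140 s kinetic read; Schedule: 17-24 h plating, Fluo-8 75 min 37 °C, 30 min RT; Read-out basis: % activation from peak over basal fluorescence ratio, DMSO-to-PEA scaled.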
Active calls of the source: *; . = no result given.

SMILES	OX1R antag-1	OX1R antag-2	CHO parental Ca	GPR7 antag	TAAR1 antagonist	TAAR1 ag
COc1cc2ccccc2cc1C(=O)OCc1nc2ccsc2c(=O)[nH]1	35*	-7	-22	.	25	7
OC[C@@H]1CN(Cc2ccc3c(c2)OCO3)C[C@H](n2cnc3c(N4CCCC4)ncnc32)O1	.	.	.	.	-16	2
C=CC[n+]1ccc(/C=C2\C=Cc3cc(C)ccc3N2CC)c2ccccc21	.	.	.	26*	.	.
COc1ccc(NC(=O)COC(=O)CCNC(=O)c2ccco2)cc1Cl	3	-7	-5	.	12	43*
Cc1cc(C)cc(C(=O)OCC(=O)NCc2cccs2)c1	20	-7	-8	26*	-12	1
N#Cc1cccc2cnccc12	38	-4	-8	19*	-26	6
Cc1ccc(NC(=S)Nc2ccc(-c3nnc4n3CCCCC4)cc2)cc1C	.	.	.	.	1	6
CC1=CC(C)C(=O)N(C)C(C)=C1 (stereo not drawn)	.	.	.	.	-2	1
Cc1cc(C)c(N(C(=O)CN2C(=O)c3ccccc3S2(=O)=O)C(C(=O)NCC2CCCO2)c2ccc(F)cc2)c(C)c1 (stereo not drawn)	2	-8	-5	1	52*	14
COc1cc(Nc2ccc(S(N)(=O)=O)cc2)c([N+](=O)[O-])nc1[N+](=O)[O-]	48*	-8	11	-10	0	-1
CC(C)N(CCCNC(=O)Cn1c(=O)c2cccn2c2ccccc21)Cc1ccccc1	66*	28	-21	-8	-8	0
Cc1cc(Br)c2nc(-c3ccc(F)cc3)c(Cc3cccc(Cl)c3)n2c1	.	.	.	.	-6	0
Cc1nc2ccc(NS(=O)(=O)c3cccc([N+](=O)[O-])c3)cc2s1	20	29	30*	.	19	4
Cc1ccc(C)c(OCCC(=O)OCC(=O)N2CCN(S(=O)(=O)c3ccc(Cl)cc3)CC2)c1	9	-8	-5	.	11	-1
COc1ccc(/C=N/NC(=O)c2cc(-c3ccccc3)nc3ccccc23)c(OC)c1	42*	20	-12	-7	35	6
CC1=Nc2ccccc2/C1=C\c1nc(-c2ccccc2)oc1O	26	19	14	-2	28	7
COc1ccc2[nH]c3c(N4CC(C)OC(C)C4)ncnc3c2c1 (stereo not drawn)	14	-16	-10	-14	9	4
O=C(C1CCN(S(=O)(=O)c2cccc3nsnc23)CC1)N1CC=C(c2ccccc2)CC1	28	-1	-8	3	56*	13
CCN=C1NC(c2ccc(F)cc2)C(C(=O)OC)=C(C)N1Cc1ccc(C(F)(F)F)cc1 (stereo not drawn)	.	.	.	.	45	28
Cc1ccc2cccc(OC(=O)c3cccnc3Oc3ccccc3)c2n1	.	.	.	.	-12	1
COC(=O)c1ccc(N)cc1O	9	12	-4	-9	-9	9
COc1ccc(C(=O)NCCC2=CCCCC2)cc1OC1CCN(C(C)C)CC1	22	-11	-28	-11	-10	6
CCCc1nc2nc(C)c(NS(=O)(=O)c3ccc([N+](=O)[O-])cc3)c(=O)n2[nH]1	50*	-54	-5	10	-7	2
Cn1c2ccsc2c2ncn(Cc3ccccc3F)c(=O)c21	42*	25	-8	.	4	3
CC(=O)c1c(C)[nH]c(C(=O)OCc2csc(CC(=O)Nc3ccccc3C)n2)c1C	7	19	-16	.	23	11
CSCCC(NC(=O)c1ccc([N+](=O)[O-])cc1Cl)C(=O)OC(C)C(=O)NCc1ccco1 (stereo not drawn)	49*	-23	-16	.	-22	-1
O=C(Nc1ccc(Br)cc1)c1ccc(F)c(S(=O)(=O)NCc2cccs2)c1	94*	55*	0	10	4	12
Cc1ccccc1C(=O)N[C@H](C(=O)N1CCC[C@H]1C(=O)NC1CCCC1)c1ccccc1	.	.	.	.	8	2
